Data taken from ChEMBL document CHEMBL1149096 (J Med Chem, 2004).
Where “and” joins values, the source holds several entries; their conditions need not be identical. Equal entries are not always repeated. Calls of active or inactive are those of the source.

Key:
[1] = molecular target: Opioid receptors; mu & delta (Rattus norvegicus) (UniProt P33533+P33535); assay: Selectivity given as ratio of mu receptor to delta receptor; assay type: protein assay
Mu-type opioid receptor [2] = molecular target: Mu-type opioid receptor (Rattus norvegicus, UniProt P33535); assay: Binding affinity at Opioid receptor mu 1 by displacement of [3H]DAMGO in rat brain membrane; assay type: cell membranes
[3] = molecular target: Delta-type opioid receptor (Rattus norvegicus, UniProt P33533); assay: Binding affinity at opioid receptor delta 1 by displacement of [3H]DADLE in rat brain membrane; assay type: cell membranes
Cavia porcellus [4] = species: Cavia porcellus; assay: Selectivity given as ratio of kappa receptor to delta receptor
[5] = molecular target: T1, Kappa-type opioid receptor (Cavia porcellus, UniProt P41144); assay: Binding affinity at Opioid receptor kappa 1 by displacement of [3H]U-69593 in guinea pig brain membranes; assay type: cell membranes, Membrane
Mus musculus [6] = species: Mus musculus; assay: Antinociceptive effect was determined at 100 nM in mouse; assay type: functional
[7] = molecular target: T1, Kappa-type opioid receptor; assay: Apparent binding affinity of compound was determined by antagonism towards Opioid receptor kappa 1 in [35S]GTP-gamma-S, binding assay in guinea pig caudate; assay type: functional
[8] = molecular target: T1, Kappa-type opioid receptor; assay: Agonistic activity towards Opioid receptor kappa 1 was determined in [35S]GTP-gamma-S, binding assay in guinea pig caudate; g = not active as an agonist; assay type: functional
How it was run: (§1)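 Guinea pig caudate membranes (10-20 µg protein) incubated 3 h at 22 °C in Tris-HCl pH 7.4 containing 100 mM NaCl, 10 mM MgCl2, 1 mM EDTA, 100 µM GDP and 0.05-0.1 nM [35S]GTP-γ-S, then filtered and counted. Nonspecific binding defined with 10 µM GTP-γ-S. Site isolation used CTAP, nor-BNI, NTI or TIPP. […] Three experiments pooled; logistic fit.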

Mus musculus [9] = species: Mus musculus; assay: Antinociceptive effect was determined by the ability to exhibit 80% reduction of naloxone induced sensitivity; No; assay type: functional, organism-based
[10] = molecular target: Delta-type opioid receptor (Mus musculus) (UniProt P32300); settings: Vas deferens; filed as agonist
Mu-type opioid receptor [11] = molecular target: T2, Mu-type opioid receptor (Cavia porcellus, UniProt P97266); assay: Agonistic activity towards Opioid receptor mu 1 was determined in [35S]GTP-gamma-S, binding assay in guinea pig caudate; assay type: functional; how it was run: as §1
Mu-type opioid receptor [12] = molecular target: T2, Mu-type opioid receptor; assay: Inhibitory concentration for inhibition of Opioid receptor mu 1 induced contractions in guinea pig ileum (GPI) smooth muscle assays; assay type: functional, tissue-based
How it was run: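 Electrically stimulated MVD (male ICR mice, 25-40 g) and GPI longitudinal muscle myenteric plexus strips (male Hartley guinea pigs, 250-500 g). Baths held 37 °C oxygenated Krebs bicarbonate (Mg-free for MVD), tension 1 g GPI / 0.5 g MVD. Stimulation 0.1 Hz, 0.4 ms pulses (2 ms MVD), supramaximal voltage. IC50 from two to four tissues by nonlinear least squares.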

[13] = molecular target: Mu-type opioid receptor (Cavia porcellus) (UniProt P97266); settings: Ileum, filed as agonist
Mu-type opioid receptor [14] = molecular target: T2, Mu-type opioid receptor; assay: Apparent binding affinity of compound was determined by antagonism towards Opioid receptor mu 1 in [35S]GTP-gamma-S, binding assay in guinea pig caudate; assay type: functional
[15] = molecular target: Mu-type opioid receptor (Cavia porcellus) (UniProt P97266)
Mus musculus [16] = species: Mus musculus; assay: Antinociceptive effect was determined by the ability to exhibit 80% reduction of naloxone induced sensitivity; Yes; assay type: functional, organism-based
Mu-type opioid receptor [17] = molecular target: T2, Mu-type opioid receptor; assay: Antagonism of compound towards Opioid receptor mu 1 was determined using PL-017 in guinea pig ileum (GPI) smooth muscle contraction assays; d = agonist effect was observed; assay type: functional, tissue-based
[18] = molecular target: Delta-type opioid receptor (Mus musculus) (UniProt P32300); settings: Vas deferens; filed as agonist; remark: listed apart in the source
[19] = molecular target: Delta-type opioid receptor (Mus musculus) (UniProt P32300); assay: Agonist activity by the maximum response towards opioid receptor delta 1 induced contractions in mouse vas deferens (MVD) smooth muscle contraction assays; assay type: functional, tissue-based
How it was run: (§2)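 Electrically stimulated MVD (male ICR mice, 25-40 g) and GPI longitudinal muscle myenteric plexus strips (male Hartley guinea pigs, 250-500 g). Baths held 37 °C oxygenated Krebs bicarbonate (Mg-free for MVD), tension 1 g GPI / 0.5 g MVD. Stimulation 0.1 Hz, 0.4 ms pulses (2 ms MVD), supramaximal voltage. […] IC50 from two to four tissues by nonlinear least squares.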

Mu-type opioid receptor [20] = molecular target: T2, Mu-type opioid receptor; assay: Agonistic activity towards Opioid receptor mu 1 was determined in [35S]GTP-gamma-S, binding assay in guinea pig caudate; g = not active as an agonist; assay type: functional; how it was run: as §1
[21] = molecular target: Delta-type opioid receptor (Mus musculus) (UniProt P32300); assay: Agonist activity by the max response towards opioid receptor delta 1 induced contractions in mouse vas deferens (MVD) smooth muscle contraction assays; assay type: functional, tissue-based; how it was run: as §2
[22] = molecular target: Mu-type opioid receptor (Cavia porcellus) (UniProt P97266); settings: Ileum, filed as agonist; remark: listed apart in the source
[23] = molecular target: Delta-type opioid receptor (Mus musculus) (UniProt P32300); settings: Vas deferens
[24] = molecular target: T1, Kappa-type opioid receptor; assay: Agonistic activity towards Opioid receptor kappa 1 was determined in [35S]GTP-gamma-S, binding assay in guinea pig caudate; assay type: functional; how it was run: as §1
[25] = molecular target: Mu-type opioid receptor (Cavia porcellus) (UniProt P97266); settings: Ileum
Mus musculus [26] = assay: Analgesic activity was calculated at time of peak drug effect when administered (icv) in mouse warm-water tail withdrawal assay; assay type: functional
How it was run: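 Male ICR mice dosed icv (5 µL; water or 100% DMSO) under light ether anaesthesia. 55 °C warm-water tail withdrawal read at 10-180 min, cutoff 10 s. %MPE = 100 × (test − control)/(cutoff − control). A50 and 95% CI taken at peak effect by linear regression.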

[27] = molecular target: Delta-type opioid receptor (Mus musculus) (UniProt P32300); settings: Vas deferens; filed as agonist; remark: listed apart in the source
Cavia porcellus [28] = species: Cavia porcellus; settings: Ileum, filed as agonist
[29] = molecular target: T1, Kappa-type opioid receptor; assay: Inhibitory concentration required for 50% inhibition of antagonism towards Opioid receptor kappa 1 in [35S]GTP-gamma-S, binding assay in guinea pig caudate; assay type: functional

Mu-type opioid receptor (Rattus norvegicus, UniProt P33535), sequence (P33535 whole entry): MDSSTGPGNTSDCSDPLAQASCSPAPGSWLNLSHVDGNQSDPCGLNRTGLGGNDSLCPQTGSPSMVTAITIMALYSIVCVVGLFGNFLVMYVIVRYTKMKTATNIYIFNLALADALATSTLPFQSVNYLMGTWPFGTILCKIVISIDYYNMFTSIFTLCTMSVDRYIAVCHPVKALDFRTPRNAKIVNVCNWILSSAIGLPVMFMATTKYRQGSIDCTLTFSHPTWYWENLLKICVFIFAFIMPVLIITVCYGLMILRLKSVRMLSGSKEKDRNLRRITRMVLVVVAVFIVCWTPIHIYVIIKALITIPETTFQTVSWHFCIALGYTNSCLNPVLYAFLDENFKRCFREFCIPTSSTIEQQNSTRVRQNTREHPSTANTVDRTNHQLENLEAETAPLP
T2 sequence (P97266 whole entry): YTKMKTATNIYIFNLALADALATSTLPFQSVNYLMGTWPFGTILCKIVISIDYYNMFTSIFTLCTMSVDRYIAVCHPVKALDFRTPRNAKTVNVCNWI
Mu-type opioid receptor (Cavia porcellus), sequence (P97266 whole entry): as above
Opioid receptors; mu & delta (Rattus norvegicus), sequence (P33533 whole entry, looked up): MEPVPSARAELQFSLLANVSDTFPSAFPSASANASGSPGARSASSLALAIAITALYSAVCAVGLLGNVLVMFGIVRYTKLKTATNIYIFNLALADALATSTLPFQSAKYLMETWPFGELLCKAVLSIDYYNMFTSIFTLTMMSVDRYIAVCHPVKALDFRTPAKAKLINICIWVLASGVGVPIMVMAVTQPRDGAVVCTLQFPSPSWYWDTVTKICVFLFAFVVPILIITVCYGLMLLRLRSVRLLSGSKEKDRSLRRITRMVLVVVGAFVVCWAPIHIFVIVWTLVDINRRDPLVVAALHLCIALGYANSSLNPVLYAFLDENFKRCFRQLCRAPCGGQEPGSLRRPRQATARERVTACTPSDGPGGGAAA
Opioid receptors; mu & delta (Rattus norvegicus), sequence (P33535 whole entry, looked up): as the sequence (P33535 whole entry) above
Delta-type opioid receptor, sequence (P33533 whole entry): as the sequence (P33533 whole entry, looked up) above
Delta-type opioid receptor (Mus musculus), sequence (P32300 whole entry): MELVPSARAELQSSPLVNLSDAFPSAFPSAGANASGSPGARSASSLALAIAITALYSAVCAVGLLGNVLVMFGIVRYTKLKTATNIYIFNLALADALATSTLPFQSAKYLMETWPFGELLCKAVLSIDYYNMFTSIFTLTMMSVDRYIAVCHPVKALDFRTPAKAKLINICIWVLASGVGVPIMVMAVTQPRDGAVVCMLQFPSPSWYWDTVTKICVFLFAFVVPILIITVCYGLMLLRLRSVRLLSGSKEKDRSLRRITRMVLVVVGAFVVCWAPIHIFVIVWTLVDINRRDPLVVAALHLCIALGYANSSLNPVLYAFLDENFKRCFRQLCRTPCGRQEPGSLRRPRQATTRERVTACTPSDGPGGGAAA
T1 sequence (P41144 whole entry): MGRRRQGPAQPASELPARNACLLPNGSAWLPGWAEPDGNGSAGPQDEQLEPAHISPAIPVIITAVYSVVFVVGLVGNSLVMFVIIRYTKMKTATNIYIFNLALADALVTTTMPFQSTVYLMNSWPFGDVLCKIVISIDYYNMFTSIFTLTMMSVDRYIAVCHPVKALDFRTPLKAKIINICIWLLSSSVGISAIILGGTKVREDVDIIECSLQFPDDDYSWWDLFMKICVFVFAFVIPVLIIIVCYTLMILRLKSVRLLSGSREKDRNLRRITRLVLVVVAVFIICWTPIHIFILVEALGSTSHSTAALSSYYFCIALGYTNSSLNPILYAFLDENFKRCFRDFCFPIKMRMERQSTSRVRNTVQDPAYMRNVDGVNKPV

Row | SMILES | Ratio [1] | Ratio (Cavia porcellus [4]) | Ki [5] [nM] | Activity (Mus musculus [6]) [%] | EC50 [8] | IC50 (Mu-type opioid receptor [12]) [nM] | Ki (Mu-type opioid receptor [14]) [nM] | other results
1 | COc1ccc2c3c1O[C@H]1c4ncc(-c5ccc(Br)cc5)cc4C[C@@]4(O)[C@@H](C2)N(C)CC[C@]314 | 82 | 320 | 7370 |  |  |  |  | Ki (Mu-type opioid receptor [2]): 1890 nM; Ki [3]: 23 nM
2 | CN1CC[C@]23c4c5ccc(O)c4O[C@H]2c2ncc(-c4ccc(Br)cc4)cc2C[C@@]3(O)[C@H]1C5 | 49 | 108 | 432 |  |  |  |  | Ki (Mu-type opioid receptor [2]): 196 nM; Ki [3]: 4 nM
3 | C[C@@H](NC(=O)[C@@H](N)Cc1ccc(O)cc1)C(=O)NCC(=O)N(C)[C@@H](Cc1ccccc1)C(=O)NCCO [DAMGO] |  |  | 5820 |  |  |  |  | Ki [3]: 469 nM
4 | CN1CC[C@]23c4c5ccc(O)c4O[C@H]2c2ncc(-c4ccccc4)cc2C[C@@]3(O)[C@H]1C5 | 9 | 124 |  | 64 | Not Active | 211 | > 1000 | Ki [7]: > 1000 nM; Activity (Mus musculus [9]): inactive; Ke [10]: Agonist; EC50 (Mu-type opioid receptor [11]; read-out: EC50): 660 nM; Ke [13]: Agonist
5 | CN1CC[C@]23c4c5ccc(O)c4O[C@H]2c2ncc(-c4ccccc4)cc2C[C@H]3[C@H]1C5 | 13 | 43 |  | 48 |  | 98.7 | > 1000 | Ke [15]: inactive; Ki [7]: > 1000 nM; Activity (Mus musculus [16]): Active; EC50 (Mu-type opioid receptor [17]): 1030 nM; EC50 (Mu-type opioid receptor [11]): Not Active; Ke [18]: Agonist
6 | Oc1ccc2c3c1O[C@H]1c4ncccc4C[C@@]4(O)[C@@H](C2)N(CC2CC2)CC[C@]314 | 1.9 | 11 |  |  |  |  |  | Response [19]: 0%
7 | COc1ccc2c3c1O[C@H]1c4ncc(-c5ccc(Cl)cc5)cc4C[C@@]4(O)[C@@H](C2)N(C)CC[C@]314 |  |  | > 7100 |  |  |  |  | 
8 | C=CCN1C[C@H](C)N([C@H](c2ccc(C(=O)N(CC)CC)cc2)c2cccc(OC)c2)C[C@H]1C [SNC-80] |  |  | 8760 |  |  |  |  | Ki (Mu-type opioid receptor [2]): 8070 nM
9 | Oc1ccc2c3c1O[C@H]1c4ncc(-c5ccc(Cl)cc5)cc4C[C@@]4(O)[C@@H](C2)N(CC2CC2)CC[C@]314 |  |  |  | 21 | Not Active | 163 | 7.8 | Response [19]: 21%; EC50 (Mu-type opioid receptor [20]): Not Active
10 | Oc1ccc2c3c1O[C@H]1c4[nH]c5ccccc5c4C[C@@]4(O)[C@@H](C2)N(CC2CC2)CC[C@]314 [NALTRINDOLE] |  |  | 75 |  | Not Active |  |  | Response [19]: 16% and 18%; Ki [3]: 1.6 nM; EC50 (Mu-type opioid receptor [20]): Not Active
11 | CN1CC[C@]23c4c5ccc(O)c4O[C@H]2c2ncc(-c4ccc(Cl)cc4Cl)cc2C[C@H]3[C@H]1C5 | 88 | 366 |  | 40 |  | 724 | > 1000 | Response [21]: 28.3%; Ke [22]: Agonist; Ke [23]: 5.02 nM; EC50 (Mu-type opioid receptor [20]; read-out: EC50): 225 nM; EC50 [24]: Not Active
12 | Oc1ccc2c3c1O[C@H]1c4ncc(-c5ccccc5)cc4C[C@@]4(O)[C@@H](C2)N(CC2CC2)CC[C@]314 | 16 | 20 |  |  |  |  |  | Ke [25]: 43 nM; Response [19]: 4.7%; Ke [23]: 3.7 nM
13 | Oc1ccc2c3c1O[C@H]1c4ncc(-c5ccc(Cl)cc5)cc4C[C@H]4[C@@H](C2)N(CC2CC2)CC[C@]314 | 24 | 2.3 |  |  | Not Active | 109 | 9.2 | Response [21]: 7.9%; Ke [22]: Agonist; Ke [23]: 6 nM; EC50 (Mu-type opioid receptor [20]): Not Active
14 | CN1CC[C@]23c4c5ccc(O)c4O[C@H]2c2ncccc2C[C@@]3(O)[C@H]1C5 | 0.4 | 15 |  |  | Not Active | 523 | > 1000 | Response [21]: 49%; Ki [7]: > 1000 nM; Activity (Mus musculus [16]): Active; A50 (Mus musculus [26]): 67.1 nM; EC50 (Mu-type opioid receptor [11]; read-out: EC50): 3000 nM
15 | CN1CC[C@]23c4c5ccc(O)c4O[C@H]2c2ncccc2C[C@H]3[C@H]1C5 | 1.6 | 8 |  | 75 | Not Active | 67.7 | > 1000 | Ki [7]: > 1000 nM; Ke [22]: Agonist; Activity (Mus musculus [9]): inactive; EC50 (Mu-type opioid receptor [11]; read-out: EC50): 3000 nM; Ke [18]: Agonist
16 | CN1CC[C@]23c4c5ccc(O)c4O[C@H]2c2ncc(-c4ccc(Br)cc4)cc2C[C@H]3[C@H]1C5 | 40 | 18 |  |  |  | 666 | > 1000 | Response [19]: 44%; Activity (Mus musculus [16]): Active; Ke [23]: 20 nM; A50 (Mus musculus [26]): 47.2 nM; EC50 (Mu-type opioid receptor [20]; read-out: EC50): 3220 nM; EC50 [24]: Not Active; Ke [13]: Agonist
17 | CN1CC[C@]23c4c5ccc(O)c4O[C@H]2c2ncc(-c4ccc(Cl)c(Cl)c4)cc2C[C@H]3[C@H]1C5 | 25 | 75 |  | 44 |  | 447 | > 1000 | Ke [27]: Agonist; Ke (Cavia porcellus [28]): Agonist; Ki [29]: 4770 nM; EC50 (Mu-type opioid receptor [20]; read-out: EC50): 1310 nM; EC50 [24]: Not Active
